We go through 7 compounds from ChEMBL document CHEMBL4390653, “Potential anti-herpes and cytotoxic action of novel semisynthetic digitoxigenin-derivatives” (Eur J Med Chem, 2019).

One data set relates to NCI-H460. Description: Cytotoxicity against human H460 cells assessed as inhibition of cell viability after 48 hrs by SRB assay. It is filed as functional, cell-based. Particulars: NCI-H460, 48 h. The essentials: (§1)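 Cells seeded at 2.5 × 10^4 per well and exposed to a concentration range for 48 h, then SRB total-protein stain. PC3 grown in phenol-red-free DMEM with 1% glutamine; LNCaP in phenol-red-free RPMI 1640 with glutamine and non-essential amino acids. HCT-8 and H460 in RPMI 1640. MRC-5 (plus glutamine and non-essential amino acids) and primary gingival fibroblasts in DMEM. All media had 10% FBS, 37 °C, 5% CO2. Paclitaxel was the reference. IC50 versus untreated controls by nonlinear regression, three independent experiments.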
In general terms: Sulforhodamine B stains cellular protein and so reports cell mass.

Data set [1] has as its system Human alphaherpesvirus 2. Description: Antiviral activity against Herpes simplex virus 2-333 infected in African green monkey Vero cells assessed as inhibition of viral replication after 48 hrs by naphthol blue-black staining-based plaque reduction assay. It is filed as functional, organism-based. Particulars: Human alphaherpesvirus 2, 333, Vero. In short, it runs like this: (§2)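 Vero cells in MEM with 10% FBS, 37 °C, 5% CO2. Confluent monolayers (2.5 × 10^5 cells/well) infected with about 100 PFU for 1 h at 37 °C. Non-cytotoxic concentrations were added after infection. Cells were then PBS-washed and overlaid with MEM plus 1.5% carboxymethylcellulose, with or without compound, for 48 h. Fixed, naphthol blue-black stained, plaques counted under a stereomicroscope. IC50 versus untreated controls by nonlinear regression; mean of three independent experiments.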
(In a plaque reduction assay, fewer plaques than in the control indicate reduced infectivity or spread.)

The nature of data set [2]: Selectivity index, ratio of Cytotoxicity against African green monkey Vero cells assessed as reduction in cell viability after 48 hrs by SRB assay to Antiviral activity against Herpes simplex virus 2-333 infected in African green monkey Vero cells assessed as inhibition of viral replication after 48 hrs by naphthol blue-black staining-based plaque reduction assay. The note with it: Vero cells infected with HSV-2 333, read-out: Ratio CC50/IC50. The class given is toxicity. In short, it runs like this: (§3)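 Selectivity index = CC50 in Vero cells (SRB, 48 h) divided by plaque-reduction IC50 for the same virus strain.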

Data set [3] in a line: Selectivity index, ratio of Cytotoxicity against African green monkey Vero cells assessed as reduction in cell viability after 48 hrs by SRB assay to Antiviral activity against acyclovir-resistant Herpes simplex virus 1 29-R infected in African green monkey Vero cells assessed as inhibition of viral replication after 48 hrs by naphthol blue-black staining-based plaque reduction assay. The class given is toxicity. Particulars: Vero cells infected with HSV-1 29-R, read-out: Ratio CC50/IC50. In short, it runs like this:
as §3

Data set [4] is described as follows: Inhibition of porcine cortex Na+/K+-ATPase alpha1/2/3 subunit using ATP as substrate preincubated for 30 mins followed by substrate addition and measured after 30 mins by malachite green reagent-based assay. More on the design: species or system Sus scrofa.
Data set [5] in a line: Cytotoxicity against human HGF cells assessed as inhibition of cell viability after 48 hrs by SRB assay. The class given is cell-based. The essentials:
as §1

For the next data set, the system named is PC-3. Put plainly: Cytotoxicity against human PC3 cells assessed as inhibition of cell viability after 48 hrs by SRB assay. The class given is functional, cell-based. Particulars: PC-3, 48 h. The essentials: as §1
Data set [6] relates to Human alphaherpesvirus 1. Description: Antiviral activity against acyclovir-sensitive Herpes simplex virus 1 KOS infected in African green monkey Vero cells assessed as inhibition of viral replication after 48 hrs by naphthol blue-black staining-based plaque reduction assay. The note with it: Human alphaherpesvirus 1, strain KOS. It is filed as functional, organism-based. In short, it runs like this: as §2

The nature of data set [7]: Selectivity index, ratio of Cytotoxicity against African green monkey Vero cells assessed as reduction in cell viability after 48 hrs by SRB assay to Antiviral activity against acyclovir-sensitive Herpes simplex virus 1 KOS infected in African green monkey Vero cells assessed as inhibition of viral replication after 48 hrs by naphthol blue-black staining-based plaque reduction assay. It is filed as toxicity. The note with it: Vero cells infected with HSV-1 KOS, read-out: Ratio CC50/IC50. The essentials:
as §3

The test system of the next data set is A549. Put plainly: Cytotoxicity against human A549 cells assessed as inhibition of cell viability after 48 hrs by SRB assay. The class given is functional, cell-based. The note with it: A549, 48 h.
The subject of another data set is LNCaP. Description: Cytotoxicity against human LNCAP cells assessed as inhibition of cell viability after 48 hrs by SRB assay. It is filed as functional, cell-based. The essentials:
as §1

Data set [8] can be described thus: Cytotoxicity against African green monkey Vero cells assessed as reduction in cell viability after 48 hrs by SRB assay. The note with it: chlorocebus sabaeus. The class given is cell-based. In short, it runs like this:
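Vero cells in MEM with 10% FBS, seeded at 2.5 × 10^4 cells/well. Exposed to a range of concentrations for 48 h at 37 °C, 5% CO2, then sulforhodamine B total-protein staining. CC50 is the concentration reducing viability by 50% versus untreated controls, from nonlinear regression; mean ± SD of three independent experiments.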

The next data set deals with MRC5. Put plainly: Cytotoxicity against human MRC5 cells assessed as inhibition of cell viability after 48 hrs by SRB assay. It is filed as cell-based. The note with it: MRC5, 48 h. The essentials:
as §1

The test system of the next data set is HCT-8. Put plainly: Cytotoxicity against human HCT8 cells assessed as inhibition of cell viability after 48 hrs by SRB assay. It is filed as functional, cell-based. The note with it: HCT-8, 48 h. In short, it runs like this:
as §1

Data set [9] relates to Human alphaherpesvirus 1. Description: Antiviral activity against acyclovir-resistant Herpes simplex virus 1 29-R infected in African green monkey Vero cells assessed as inhibition of viral replication after 48 hrs by naphthol blue-black staining-based plaque reduction assay. It is filed as functional, organism-based. The note with it: Human alphaherpesvirus 1, 29-R, Vero, 48 h; read-out: IC50. The essentials: as §2

Data set [10] deals with Human alphaherpesvirus 1. Put plainly: Potency index, ratio of IC50 for acyclovir to IC50 for test compound for antiviral activity against acyclovir-sensitive Herpes simplex virus 1 KOS infected in African green monkey Vero cells assessed as inhibition of viral replication after 48 hrs by naphthol blue-black staining-based plaque reduction assay. It is filed as functional, strain KOS.

Data set [11] relates to Human alphaherpesvirus 2. Description: Potency index, ratio of IC50 for acyclovir to IC50 for test compound for antiviral activity against Herpes simplex virus 2-333 infected in African green monkey Vero cells assessed as inhibition of viral replication after 48 hrs by naphthol blue-black staining-based plaque reduction assay. The class given is functional.

The IC50 is the concentration that inhibits the measured activity by half. A word on the CC50: it is the concentration that lowers cell viability or growth by half. Turning to `C[C@]12CC[C@H](NC(=O)CNc3ccc(C#N)cc3)C[C@H]1CC[C@@H]1[C@@H]2CC[C@]2(C)[C@@H](C3=CC(=O)OC3)CC[C@]12O`, the 50% inhibitory concentration (IC50) in the data set on NCI-H460 was 250 nM; in the data set with Human alphaherpesvirus 2 [1], 1000 nM; in data set [4] it was 4160 nM; in data set [5], 2090 nM; in the data set on PC-3, 910 nM; in the data set with Human alphaherpesvirus 1 [6] it was 600 nM. Moreover, the IC50 stood at 540 nM in the data set with A549; 2080 nM in the data set with LNCaP; 1060 nM with MRC5; 1250 nM in the data set with HCT-8; 420 nM with Human alphaherpesvirus 1 [9]. The results for the selectivity ratio at 48 h in data set [2], in data set [3] and in data set [7] were over 300, over 714 and over 500, respectively. Moreover, the cytotoxic concentration (CC50) at 48 h in data set [8] is over 300 µM.
Turning to `C[C@]12CC[C@H](n3cc(CO[C@H]4O[C@H](CO)[C@@H](O)[C@H](O)[C@@H]4O)nn3)C[C@H]1CC[C@@H]1[C@@H]2CC[C@]2(C)[C@@H](C3=CC(=O)OC3)CC[C@]12O`, the IC50 in the data set with NCI-H460 was 240 nM; in the data set on Human alphaherpesvirus 2 [1], 410 nM; in [4], 5470 nM; in data set [5] it was 1410 nM; with PC-3, 580 nM; in the data set with Human alphaherpesvirus 1 [6] it was 550 nM. Further, the IC50 stood at 580 nM in the data set with A549; 1660 nM in the data set with LNCaP; 360 nM in the data set with MRC5; 1020 nM with HCT-8; 370 nM in the data set with Human alphaherpesvirus 1 [9]. The values for the selectivity ratio at 48 h in data set [2], in data set [3] and in data set [7] were over 732, over 811 and over 546, respectively. Also, the CC50 at 48 h in [8] is over 300 µM.
Turning to `C[C@]12CC[C@H](NC(=O)CNCCO)C[C@H]1CC[C@@H]1[C@@H]2CC[C@]2(C)[C@@H](C3=CC(=O)OC3)CC[C@]12O`, the IC50 with NCI-H460 is 70 nM; in the data set on Human alphaherpesvirus 2 [1], 270 nM; in data set [4], 1990 nM; in data set [5] it was 660 nM; in the data set with PC-3, 180 nM; in the data set on Human alphaherpesvirus 1 [6], 230 nM. In addition, the concentration for half-maximal inhibition (IC50) in the data set on A549 is 190 nM; in the data set on LNCaP, 130 nM; in the data set with MRC5, 130 nM; with HCT-8, 90 nM; with Human alphaherpesvirus 1 [9] it was 180 nM. Further, the figures for the selectivity ratio at 48 h in data set [2], in data set [3] and in data set [7] were over 1110, over 1670 and over 1300, respectively. For the same compound, the “Ratio IC50” value came to 6 in the data set on Human alphaherpesvirus 1 [10] and 12 with Human alphaherpesvirus 2 [11]. The CC50 at 48 h in [8] was over 300 µM.
With `CC(=O)O[C@H]1C(=O)[C@@]2(C)[C@H]([C@H](OC(=O)c3ccccc3)[C@]3(O)C[C@H](OC(=O)[C@H](O)[C@@H](NC(=O)c4ccccc4)c4ccccc4)C(C)=C1C3(C)C)[C@]1(OC(C)=O)CO[C@@H]1C[C@@H]2O` [PACLITAXEL], the concentration for half-maximal inhibition (IC50) in the data set with NCI-H460 is 80 nM; in data set [5], over 200000 nM; in the data set on PC-3, 670 nM; with A549, 110 nM; in the data set on LNCaP, 21000 nM; in the data set with MRC5, over 200000 nM. For the same compound, the IC50 in the data set on HCT-8 was found to be 170 nM.
Regarding `C[C@]12CC[C@H](O)C[C@H]1CC[C@@H]1[C@@H]2CC[C@]2(C)[C@@H](C3=CC(=O)OC3)CC[C@]12O` [DIGITOXIGENIN], the IC50 in the data set on NCI-H460 was 920 nM; in the data set on Human alphaherpesvirus 2 [1], 3230 nM; in data set [5] it was 1470 nM; with PC-3, 2410 nM; in the data set on Human alphaherpesvirus 1 [6], 1090 nM; in the data set with A549, 1680 nM. Further, the IC50 stood at 3700 nM with LNCaP, 1160 nM with MRC5, 2480 nM in the data set with HCT-8 and 1020 nM in the data set with Human alphaherpesvirus 1 [9]. In addition, the selectivity ratio at 48 h in data set [2] amounted to 8.53; in data set [3], 27; in data set [7] it was 25.3. Besides, in data set [8], the CC50 at 48 h came out at 27.5 µM.
Regarding `C[C@]12CC[C@H](NC(=O)CO)C[C@H]1CC[C@@H]1[C@@H]2CC[C@]2(C)[C@@H](C3=CC(=O)OC3)CC[C@]12O`, the IC50 in the data set on NCI-H460 was determined as 260 nM; with Human alphaherpesvirus 2 [1], 300 nM; in data set [4], 843 nM; in data set [5], 1670 nM; in the data set with PC-3, 420 nM; with Human alphaherpesvirus 1 [6], 240 nM. Also, the IC50 in the data set on LNCaP amounted to 810 nM; with MRC5 it was 250 nM; with HCT-8, 690 nM; with Human alphaherpesvirus 1 [9], 190 nM. In addition, the selectivity ratio at 48 h in data set [2] is over 1000; in data set [3] it was over 1580; in data set [7], over 1250. In addition, the figures for the “Ratio IC50” value in the data set with Human alphaherpesvirus 1 [10] and in the data set with Human alphaherpesvirus 2 [11] were 6 and 11, respectively. For the same compound, the CC50 at 48 h in data set [8] is over 300 µM.
For `C[C@@H](O)[C@H](O)[C@@H](O)CCN[C@H]1CC[C@@]2(C)[C@H](CC[C@@H]3[C@@H]2CC[C@]2(C)[C@@H](C4=CC(=O)OC4)CC[C@]32O)C1`, the half-inhibitory concentration (IC50) in the data set on NCI-H460 was 370 nM; in the data set on Human alphaherpesvirus 2 [1], 1270 nM; in data set [4] it was 2040 nM; in [5], 2550 nM; in the data set on PC-3 it was 1220 nM; with Human alphaherpesvirus 1 [6], 1460 nM. Also, the IC50 in the data set on A549 was 680 nM; in the data set on LNCaP, 2460 nM; in the data set on MRC5, 550 nM; in the data set with HCT-8 it was 1250 nM; with Human alphaherpesvirus 1 [9], 3230 nM. The selectivity ratio at 48 h in [2] is over 236; in data set [3], over 92.9; in [7], over 206. The CC50 at 48 h in data set [8] was over 300 µM.
